PubChem BioAssay AID704 (The Scripps Research Institute Molecular Screening Center, 2007)
The whole screen tested about 97,000 compounds, of which about 770 (0.79%) were called active. The sample as a whole holds a higher share of actives than the screen did. Unmarked numbers belong to inactive results.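 How the source made its calls: active means inhibition above the screen-wide mean plus 3 SD (cut at about 35% in these data); inactive means the rest.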

These compounds were tested against Protein Rev (Human immunodeficiency virus type 1 group M subtype B (isolate WMJ22)) (UniProt P05866) (assay: HIV-1 Rev-RRE binding inhibitors, primary screen, biochemical, FRET, protein-RNA interaction (AID 704;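 further: 0% = median DMSO wells and 100% = median Neomycin B control wells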)). Settings: Rev peptide-RRE RNA binding, at 8 µM, stronger effect = higher value.
Procedure, shortened: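 System: Cy5-labelled duplex RRE RNA binding fluorescein-labelled HIV Rev peptide; Signal: fluorescein-to-Cy5 FRET, 480 nm excitation; Also added: labelled Rev peptide; Compound: one concentration, 8 µM nominal; Buffer or medium: HEPES pH 7.5 salt buffer with EDTA; Read-out: % inhibition of FRET ratio versus controls; Schedule: 5 min preincubation and 15 min binding, 25 °C.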

Sequence of Protein Rev (Human immunodeficiency virus type 1 group M subtype B (isolate WMJ22)) (P05866 whole entry, looked up): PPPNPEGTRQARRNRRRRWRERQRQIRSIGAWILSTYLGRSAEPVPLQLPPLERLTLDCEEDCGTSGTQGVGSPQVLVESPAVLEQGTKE

SMILES	inhibition
Cn1c2c(c(=O)n(C)c1=O)C(c1cccc([N+](=O)[O-])c1)Nc1ccccc1O2 (stereo not drawn)	0.04%
COC(=O)/C(NC(C)=O)=C(\C)c1ccc(Cl)cc1	1.2%
Cc1nn(C)c(Oc2ccccc2)c1[N+](=O)[O-]	4.97%
CCCC(=O)n1nc(-c2ccccc2)nc1N	0.74%
O=S(=O)(N1CCCCC1)N1CCNCC1	0.92%
Clc1ccc(-n2nnnc2CN2CCCCC2)cc1Cl	1.19%
Brc1ccc(C2=CC(c3ccco3)n3ncnc3N2)cc1 (stereo not drawn)	124% [fluorescence artefact?] (active)
Cc1ccc(-n2c(C)cc(/C=N/Nc3ccc([N+](=O)[O-])cn3)c2C)c(C)c1	31.5%
O=C(Nc1ccccc1-c1nnn(CC(=O)N2CCCc3ccccc32)n1)c1cccc(Cl)c1	13.6%
CN(C)CCNC(=O)Nc1cccc(Cl)c1Cl	2.97%
CCCCn1c(=S)[nH]c2cc(S(=O)(=O)N3CCCCC3)ccc21	1.26%
CCCCSc1[nH]c(=O)c(C(=O)OCC)cc1C#N	0.71%
Cc1ccc2nc(Nc3ccccc3O)nc(-c3ccccc3)c2c1	9.78%
CC(=O)Nc1cccc(/C(C)=N/NC(=O)c2ccccc2Cl)c1	-0.39%
CCOC(=O)N1CCN(c2c(NCCCN3CCCC(C)C3)c(=O)c2=O)CC1 (stereo not drawn)	1.25%
O=C(COc1ccc(/C=N/NS(=O)(=O)c2ccccc2)cc1)NCCc1ccccc1	6.41%
Cc1ccc(S(=O)(=O)C(C#N)c2nc3ccccc3nc2N2CCCC2)cc1C (stereo not drawn)	80% [fluorescence artefact?] (active)
O=C(Nc1sc2c(c1-c1nc3ccccc3[nH]1)CCCC2)C1CC1	12.5%
O=C(O)C1CCN(C(=O)OCc2ccccc2)CC1	2.49%
COC(=O)C1=C(C)NC(=O)NC1/C=C/c1ccccc1 (stereo not drawn)	7.27%
C=C(Cl)COC(=O)C1C2C=CC(C2)C1C(=O)O (stereo not drawn)	3.94%
CCOCC(=O)Nc1sc2c(c1C(=O)OCC)CCCC2	10.1%
CCCNC(=O)c1c(N)n(-c2ccc(S(N)(=O)=O)cc2)c2nc3ccccc3nc12	1.66%
CCOc1ccc(C(CCc2ccccc2)NC(=O)c2ccc(OC)c(OC)c2)cc1OCC (stereo not drawn)	-1.68%

SMILES	inhibition
CCCCN(CC)CCCNC(=O)CS(=O)(=O)Cc1nc(-c2cccc(OC)c2)oc1C	-1.81%
CCOC(=O)c1cc2n(c1N)-c1ccccc1C2=O	107% [fluorescence artefact?] (active)
O=C(C1=C(O)C(=O)N(Cc2ccccc2)C1c1cccnc1)c1ccco1 (stereo not drawn)	7.49%
CCOC(=O)c1sc(NC(=O)c2ccncc2)nc1C	4.33%
CCCNC(=O)CN(Cc1ccccc1F)S(=O)(=O)c1ccc(C)cc1	8.11%
Cc1nc(-c2ccccc2)sc1-c1nc(-c2ccccc2)ncc1S(=O)(=O)c1ccccc1	2.59%
COCc1cc(C)nc2sc(C(=O)NC3CCCCC3)c(N)c12	12.8%
COc1ccc(C2C=C(c3ccc(Br)cc3)Nc3nc(NS(C)(=O)=O)nn32)cc1 (stereo not drawn)	83.2% [fluorescence artefact?] (active)
Cc1cc(=O)oc(C)c1C(=O)Nc1cnc2ccccc2c1	53% (active)
c1ccc(-c2csc(N3CCc4ccccc4C3)n2)cc1	3.58%
Cc1ccc(S(=O)(=O)Nc2nc3ccccc3nc2N2CCc3ccccc3C2)cc1	6.67%
Cc1ccc(-n2c(CNc3ccc(F)cc3)nnc2SCC(=O)N2CCOCC2)cc1	5.16%
Cc1nn(CCOc2ccccc2)c(=O)n1-c1ccccc1F	5.48%
CC/S(CC1CC1(Cl)Cl)=N\S(=O)(=O)c1ccc(C)cc1 (stereo not drawn)	-0.12%
Cc1cccc(CSc2nnc(NC(=O)CSc3nnc(C)s3)s2)c1	2.97%
O=C(Nc1ccc(-n2ccnc2P(=O)(O)c2ccccc2)cc1)c1ccccc1Br	-0.76%
CCOC(=O)c1ccccc1NS(=O)(=O)c1ccc(OC)cc1	17.8%
CCOc1ccc(C(O)Cc2nc3ccccc3n2C)cc1 (stereo not drawn)	-0.15%
COc1ccc(N(CC(=O)NC2CCCCC2)S(=O)(=O)c2c(C)[nH]c(=O)[nH]c2=O)cc1	-2.97%
CC(CO)N1CCS(=O)(=O)CC1 (stereo not drawn)	4.13%
CCOC(=O)C1=C(C)NC2=C(C(=O)CC(C)(C)C2)C1c1ccsc1 (stereo not drawn)	0.96%
O=c1c2ccccc2c(-c2ccc(Br)cc2)nn1Cc1ccccc1	10.1%
Cc1c(-c2ccccc2)cn2c1-c1ccc(C)n1CC2	47.1% (active)
O=C1c2ccccc2C(=O)c2c1cccc2N1CCN(Cc2ccccc2)CC1	10.8%

SMILES	inhibition
O=C(NCCOc1ccccc1)c1ccccc1	7.52%
COc1ccccc1C(c1nnnn1C(C)(C)C)N1CCN(Cc2ccccc2)CC1 (stereo not drawn)	5.48%
CCc1nnc(NC(=O)c2cccs2)s1	7.76%
CCOC(=O)c1cc(NC(=O)c2ccc(Cl)cc2)c(=O)oc1-c1ccccc1	10.3%
Cc1ccc(Sc2cc(N3CCOCC3)nc(-c3ccccc3)n2)cc1	12.8%
CCOC(=O)c1c(C)oc2cc(Br)c(OCC(N)=O)cc12	-5.76%
Cc1ccccc1NC(=O)c1ccccc1	3.87%
CCOC(=O)c1sc(C)c2c1NC(C)(c1cccc3ccccc13)NC2=O (stereo not drawn)	18.2%
COC(=O)C1=C(C)Nc2ncnn2C1c1ccco1 (stereo not drawn)	3.56%
CC1CCc2c(c3ccccc3[nH]c2=O)O1 (stereo not drawn)	4.83%
C=CCC(NCc1ccco1)c1ccc(OC)cc1 (stereo not drawn)	2.12%
COC(=O)C1=C(C)N=C2SC(C)C(=O)N2C1/C=C/c1ccccc1 (stereo not drawn)	4.63%
CCN1C(=O)C(CC(=O)Nc2cc(C)ccc2C)SC1=Nc1ccc(S(N)(=O)=O)cc1 (stereo not drawn)	9.41%
CS(=O)(=O)n1nc(-c2ccccc2)nc1NCc1ccco1	7.66%
COCCCNCC(=O)Nc1sc(C)c(C)c1C(=O)OC	1.88%
O=C(c1ccc2c(c1)OCO2)N1CCOCC1	2.74%
CCOC(=O)N1CC=C2C(C#N)=C(N)C(C#N)(C#N)[C@H](c3cccs3)[C@H]2C1	29.8%
CCN(CC)c1ccc2oc(=O)c(C)nc2c1	121% [fluorescence artefact?] (active)
COc1cccc(C(=O)Nc2ccc(N3CCCC3)cc2)c1	9.26%
CCCCCCCCOC1OC(CO)C(O)C(O)C1NC(C)=O (stereo not drawn)	-1.01%
CC(C)CCNC(=O)Cn1c(=O)oc2cc(S(=O)(=O)N3CC(C)CC(C)C3)ccc21 (stereo not drawn)	4.77%
Cc1ccccc1N/N=C/c1ccc(N2CCOCC2)cc1	6.17%
CCOC(=O)CSc1nc2c(sc(=S)n2CCc2ccccc2)c(=O)n1Cc1ccco1	7.11%
CNC(=O)/C(=C\C=C\c1ccccc1)NC(=O)c1ccc([N+](=O)[O-])cc1	3.26%

SMILES	inhibition
CC1=NN(c2cccc(Cl)c2)C(=O)C12CC(C)=C(C)CS2 (stereo not drawn)	16.6%
CSc1nc(N(C)NC(=O)c2cccc(C)c2)c2ccccc2n1	3.84%
O=C(CC12CC3CC(CC(C3)C1)C2)Nc1ccc2c(c1)COC2=O	11.5%
COc1cccc(C(=O)c2cc3ccc(O)cc3oc2=O)c1	2.17%
CCc1ccc2nc3sc(C(=O)Nc4nnc(CC)s4)c(N)c3cc2c1	89.2% [fluorescence artefact?] (active)
NC1=NC(=O)C2(COC(c3ccccc3Cl)OC2)S1 (stereo not drawn)	1.07%
CC(C)OCCCNc1nc2c(c(=O)n(Cc3ccccc3F)c(=O)n2C)n1C	8.58%
CCOc1cccc(-n2nnnc2-c2ccc(OC)cc2)c1	1.17%
Cc1ccc(-c2nnc(-n3nnc4ccccc43)c3ccccc23)cc1	-4.36%
O=c1oc2cc(O)ccc2cc1-c1ccc(F)cc1	10.2%
CC(=O)c1cc(NC(=O)c2ccccc2)c(=O)oc1/C=C/N(C)C	119% [fluorescence artefact?] (active)
CCOC(=O)c1[nH]c2ccccc2c1N=C(C)N(CC)CC	65% (active)
Cc1ccc(-n2c(C)cc(/C=C(\C#N)C(=O)NCC3CCCO3)c2C)cc1 (stereo not drawn)	-6.05%
CCCCOC(=O)Cn1c(=O)n(CC(=O)OCCCC)c2cc(C)ccc21	3.29%
Cc1cccc(N(C(=O)c2ccc(CN3CCOCC3)o2)C(C(=O)NC2CCCCC2)c2ccc(F)cc2)c1 (stereo not drawn)	0.55%
C=CCNc1cnn(-c2ccc(C)cc2)c(=O)c1Cl	-1.57%
Cc1cccc(COc2ccccc2/C=N/Nc2ccc([N+](=O)[O-])cc2)c1	64% (active)
CC1=CC(C)(C)Nc2ccc(OC(=O)C(Cc3ccccc3)N3C(=O)C4CCCCC4C3=O)cc21 (stereo not drawn)	-0.51%
N#C/C(=C(/O)COc1cccc2ccccc12)c1nc2ccccc2[nH]1	8.41%
N#C/C(=C(/O)Cc1cccc2ccccc12)c1nc2ccccc2s1	3.55%
COc1cccc(/C=N/NC(=O)c2cccc([N+](=O)[O-])c2)c1OS(=O)(=O)c1ccc(C)cc1	11.5%
